≈ marks a conversion by molar mass, not a printed value. Calls of active or inactive are those of the source. No cut-off for these calls is given here.
Assays:
Bacillus cereus [1] = assay: Antimicrobial activity against Bacillus cereus MTCC 7350 assessed as diameter of inhibition zone at 40 uM after 24 hrs by Kirby -Baur disc diffusion method; format: functional
In short: (§1)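 Kirby-Bauer disc diffusion was used. Acetone stocks (160 µM) were serially doubled down to 80, 40 and 20 µM. 4 µL of each went onto 5 mm sterile paper discs, which were dried 30 min at 50 °C. Inoculum was 1.5 × 10⁸ CFU/mL diluted to 3 × 10² CFU/mL, and 50 µL was spread on Mueller-Hinton agar. After 24 h at 37 °C the inhibition-zone diameter was measured. Ciprofloxacin served as positive control.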

Salmonella typhi [2] = assay: Antimicrobial activity against Salmonella typhi ATCC 23564 after 24 hrs by broth micro serial dilution method; format: functional, Salmonella enterica subsp. enterica serovar Typhi; conditions: Salmonella enterica, ATCC 23564, 24 h
Aspergillus niger [3] = assay: Antifungal activity against Aspergillus niger MTCC 1108 after 48 hrs; format: functional
Trichoderma viride [4] = assay: Antifungal activity against Trichoderma viride MTCC 1107 after 48 hrs; format: functional; conditions: MTCC 1107, 48 h
Trichoderma viride [5] = assay: Antifungal activity against Trichoderma viride MTCC 1107 assessed as zone of inhibition at 80 uM after 48 hrs by disc diffusion method; format: functional; conditions: MTCC 1107, 48 h, read-out: IZ
In short: (§2)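 Spores from 4-day potato dextrose agar cultures, suspended in sterile water at 1.5 × 10⁵ CFU/mL. 0.2 mL was spread on potato dextrose agar. 5 mm filter-paper discs soaked with test compound were laid on the lawn. Incubation was 48 h at 28 °C, then the inhibition zone was measured in mm. Fluconazole was the positive control and acetone the negative control.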

Escherichia coli [6] = assay: Antimicrobial activity against Escherichia coli ATCC 35218 assessed as diameter of inhibition zone at 40 uM after 24 hrs by Kirby -Baur disc diffusion method; format: functional; conditions: ATCC 35218, 24 h, read-out: DIZ; in short: as §1
HepG2 = assay: Cytotoxicity against human HepG2 cells after 24 hrs by MTT assay; format: functional, cell-based
In short: (§3)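 The MTT assay seeded 5 × 10⁴ cells per well and grew them 24 h in RPMI 1640 with compound at 2.5–200 µM. Medium without cells was the blank and adriamycin the positive control. MTT was added for 4 h at 37 °C, formazan was solubilised, and absorbance was read at 570 nm. IC50 is the concentration that cuts viability 50% against untreated cells.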

Pseudomonas aeruginosa [7] = assay: Antimicrobial activity against Pseudomonas aeruginosa ATCC 15499 after 24 hrs by broth micro serial dilution method; format: functional; conditions: ATCC 15499, 24 h
In short: (§4)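 This was broth microdilution in autoclaved Mueller-Hinton broth. 150 µL of compound per well was serially diluted […], and 50 µL of test organism was added. Plates were incubated 24 h at 37 °C and optical density was read.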

Aspergillus niger [8] = assay: Antifungal activity against Aspergillus niger MTCC 1108 assessed as zone of inhibition at 80 uM after 48 hrs by disc diffusion method; format: functional; in short: as §2
Curvularia lunata [9] = assay: Antifungal activity against Curvularia lunata MTCC 581 assessed as zone of inhibition at 20 uM after 48 hrs by disc diffusion method; format: functional; conditions: MTCC 581, 48 h, read-out: IZ; in short: as §2
Curvularia lunata [10] = assay: Antifungal activity against Curvularia lunata MTCC 581 after 48 hrs; format: functional; conditions: MTCC 581, 48 h
QG-56 = assay: Cytotoxicity against human QG56 cells after 24 hrs by MTT assay; format: functional, cell-based; in short: as §3
Bacillus cereus [11] = assay: Antimicrobial activity against Bacillus cereus MTCC 7350 after 24 hrs by broth micro serial dilution method; format: functional; conditions: MTCC 7350, 24 h; in short: as §4
Bacillus cereus [12] = assay: Antimicrobial activity against Bacillus cereus MTCC 7350 assessed as diameter of inhibition zone at 20 uM after 24 hrs by Kirby -Baur disc diffusion method; format: functional; in short: as §1
Escherichia coli [13] = assay: Antimicrobial activity against Escherichia coli ATCC 35218 assessed as diameter of inhibition zone at 80 uM after 24 hrs by Kirby -Baur disc diffusion method; format: functional; conditions: ATCC 35218, 24 h, read-out: DIZ; in short: as §1
Salmonella typhi [14] = assay: Antimicrobial activity against Salmonella typhi ATCC 23564 assessed as diameter of inhibition zone at 40 uM after 24 hrs by Kirby -Baur disc diffusion method; format: functional
Curvularia lunata [15] = assay: Antifungal activity against Curvularia lunata MTCC 581 assessed as zone of inhibition at 40 uM after 48 hrs by disc diffusion method; format: functional; conditions: MTCC 581, 48 h, read-out: IZ; in short: as §2
Escherichia coli [16] = assay: Antimicrobial activity against Escherichia coli ATCC 35218 assessed as diameter of inhibition zone at 20 uM after 24 hrs by Kirby -Baur disc diffusion method; format: functional; conditions: ATCC 35218, 24 h, read-out: DIZ; in short: as §1
Trichoderma viride [17] = assay: Antifungal activity against Trichoderma viride MTCC 1107 assessed as zone of inhibition at 20 uM after 48 hrs by disc diffusion method; format: functional; conditions: MTCC 1107, 48 h, read-out: IZ; in short: as §2
Salmonella typhi [18] = assay: Antimicrobial activity against Salmonella typhi ATCC 23564 assessed as diameter of inhibition zone at 20 uM after 24 hrs by Kirby -Baur disc diffusion method; format: functional
HeLa = assay: Cytotoxicity against human HeLa cells after 24 hrs by MTT assay; format: functional, cell-based; in short: as §3
Mus musculus = assay: Antiinflammatory activity in mouse assessed as inhibition of carrageenan-induced increase in paw volume at 200 mg/kg administered 1 hr prior to carrageenan challenge measured after 3 hrs relative to control; format: functional
In short: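 Mice were fasted 2 h and placed in groups of five. Controls received saline i.p. Phenylbutazone was given at 100 mg/kg i.p., curcumin at 200 mg/kg i.p., and derivatives at 200 mg/kg. After 1 h, 0.1 mL of 1% carrageenan in saline was injected subplantar into the right hind paw. Paw volume was followed by plethysmometer for 3 h, and % inhibition was calculated as (Vc − Vt)/Vc × 100.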

Trichoderma viride [19] = assay: Antifungal activity against Trichoderma viride MTCC 1107 assessed as zone of inhibition at 40 uM after 48 hrs by disc diffusion method; format: functional; conditions: MTCC 1107, 48 h, read-out: IZ; in short: as §2
Staphylococcus aureus [20] = assay: Antimicrobial activity against Staphylococcus aureus ATCC 11632 assessed as diameter of inhibition zone at 80 uM after 24 hrs by Kirby -Baur disc diffusion method; format: functional; conditions: ATCC 11632, 24 h, read-out: DIZ; in short: as §1
Escherichia coli [21] = assay: Antimicrobial activity against Escherichia coli ATCC 35218 after 24 hrs by broth micro serial dilution method; format: functional; conditions: ATCC 35218, 24 h; in short: as §4
Aspergillus flavus [22] = assay: Antifungal activity against Aspergillus flavus MTCC 1021 after 48 hrs; format: functional
HCT-116 = assay: Cytotoxicity against human HCT116 cells after 24 hrs by MTT assay; format: functional, cell-based; in short: as §3
Staphylococcus aureus [23] = assay: Antimicrobial activity against Staphylococcus aureus ATCC 11632 assessed as diameter of inhibition zone at 40 uM after 24 hrs by Kirby -Baur disc diffusion method; format: functional; conditions: ATCC 11632, 24 h, read-out: DIZ; in short: as §1
Staphylococcus aureus [24] = assay: Antimicrobial activity against Staphylococcus aureus ATCC 11632 after 24 hrs by broth micro serial dilution method; format: functional; conditions: ATCC 11632, 24 h; in short: as §4
Staphylococcus aureus [25] = assay: Antimicrobial activity against Staphylococcus aureus ATCC 11632 assessed as diameter of inhibition zone at 20 uM after 24 hrs by Kirby -Baur disc diffusion method; format: functional; in short: as §1
Salmonella typhi [26] = assay: Antimicrobial activity against Salmonella typhi ATCC 23564 assessed as diameter of inhibition zone at 80 uM after 24 hrs by Kirby -Baur disc diffusion method; format: functional, Salmonella enterica subsp. enterica serovar Typhi; conditions: Salmonella enterica, ATCC 23564, 24 h; read-out: DIZ
Curvularia lunata [27] = assay: Antifungal activity against Curvularia lunata MTCC 581 assessed as zone of inhibition at 80 uM after 48 hrs by disc diffusion method; format: functional; conditions: MTCC 581, 48 h, read-out: IZ; in short: as §2
Pseudomonas aeruginosa [28] = assay: Antimicrobial activity against Pseudomonas aeruginosa ATCC 15499 assessed as diameter of inhibition zone at 80 uM after 24 hrs by Kirby -Baur disc diffusion method; format: functional; in short: as §1
Bacillus cereus [29] = assay: Antimicrobial activity against Bacillus cereus MTCC 7350 assessed as diameter of inhibition zone at 80 uM after 24 hrs by Kirby -Baur disc diffusion method; format: functional; conditions: MTCC 7350, 24 h, read-out: DIZ; in short: as §1
Aspergillus flavus [30] = assay: Antifungal activity against Aspergillus flavus MTCC 1021 assessed as zone of inhibition at 80 uM after 48 hrs by disc diffusion method; format: functional; in short: as §2
Pseudomonas aeruginosa [31] = assay: Antimicrobial activity against Pseudomonas aeruginosa ATCC 15499 assessed as diameter of inhibition zone at 20 uM after 24 hrs by Kirby -Baur disc diffusion method; format: functional; conditions: ATCC 15499, 24 h, read-out: DIZ; in short: as §1
Pseudomonas aeruginosa [32] = assay: Antimicrobial activity against Pseudomonas aeruginosa ATCC 15499 assessed as diameter of inhibition zone at 40 uM after 24 hrs by Kirby -Baur disc diffusion method; format: functional; conditions: ATCC 15499, 24 h, read-out: DIZ; in short: as §1
[33] = Salmonella enterica subsp. enterica serovar Typhi
[34] = Salmonella enterica, ATCC 23564, 24 h, read-out: DIZ

COc1cc(/C=C/c2nn(-c3ccccc3)c(/C=C/c3ccc(O)c(OC)c3)c2/N=N/c2ccc(S(=O)(=O)Nc3nc(C)cc(C)n3)cc2)ccc1O
diameter of the inhibition zone (DIZ) (Bacillus cereus [1]): inactive
MIC (Salmonella typhi [2]): > 80 µM
MIC (Aspergillus niger [3]): inactive
MIC (Trichoderma viride [4]): 20 µM (≈ 14.6 µg/mL)
zone of inhibition at 80 µM (Trichoderma viride [5]): 22 mm
zone of inhibition at 40 µM (Escherichia coli [6]): 11 mm
IC50 (HepG2): > 100 µM
MIC (Pseudomonas aeruginosa [7]): > 80 µM
inhibition zone (IZ) (Aspergillus niger [8]): inactive
zone of inhibition at 20 µM (Curvularia lunata [9]): 18 mm
MIC (Curvularia lunata [10]): 20 µM (≈ 14.6 µg/mL)
IC50 (QG-56): 100 µM
MIC (Bacillus cereus [11]): > 80 µM
diameter of the inhibition zone (DIZ) (Bacillus cereus [12]): inactive
zone of inhibition at 80 µM (Escherichia coli [13]): 12 mm
diameter of the inhibition zone (DIZ) (Salmonella typhi [14]; [33]): inactive
zone of inhibition at 40 µM (Curvularia lunata [15]): 19 mm
zone of inhibition at 20 µM (Escherichia coli [16]): 9 mm
zone of inhibition at 20 µM (Trichoderma viride [17]): 18 mm
diameter of the inhibition zone (DIZ) (Salmonella typhi [18]; [33]): inactive
IC50 (HeLa): 50 µM
inhibition in vivo at 200 mg/kg (Mus musculus): 37%
zone of inhibition at 40 µM (Trichoderma viride [19]): 19 mm
zone of inhibition at 80 µM (Staphylococcus aureus [20]): 9 mm
MIC (Escherichia coli [21]): > 80 µM
MIC (Aspergillus flavus [22]): inactive
IC50 (HCT-116): Not Active
zone of inhibition at 40 µM (Staphylococcus aureus [23]): 8 mm
MIC (Staphylococcus aureus [24]): > 80 µM
diameter of the inhibition zone (DIZ) (Staphylococcus aureus [25]): inactive
zone of inhibition at 80 µM (Salmonella typhi [26]): 9 mm
zone of inhibition at 80 µM (Curvularia lunata [27]): 22 mm
diameter of the inhibition zone (DIZ) (Pseudomonas aeruginosa [28]): inactive
zone of inhibition at 80 µM (Bacillus cereus [29]): 9 mm
inhibition zone (IZ) (Aspergillus flavus [30]): inactive

O=C(O)c1cn(C2CC2)c2cc(N3CCNCC3)c(F)cc2c1=O [CIPROFLOXACIN]
zone of inhibition at 40 µM (Bacillus cereus [1]; MTCC 7350, 24 h, read-out: DIZ): 34 mm
MIC (Salmonella typhi [2]): 2.5 µM (≈ 0.828 µg/mL)
zone of inhibition at 40 µM (Escherichia coli [6]): 32 mm
MIC (Pseudomonas aeruginosa [7]): 1.25 µM (≈ 0.414 µg/mL)
MIC (Bacillus cereus [11]): 0.63 µM (≈ 0.209 µg/mL)
zone of inhibition at 20 µM (Bacillus cereus [12]; MTCC 7350, 24 h, read-out: DIZ): 32 mm
zone of inhibition at 80 µM (Escherichia coli [13]): 36 mm
zone of inhibition at 40 µM (Salmonella typhi [14]; [34]): 44 mm
zone of inhibition at 20 µM (Escherichia coli [16]): 29 mm
zone of inhibition at 20 µM (Pseudomonas aeruginosa [31]): 31 mm
zone of inhibition at 20 µM (Salmonella typhi [18]; [34]): 37 mm
zone of inhibition at 40 µM (Pseudomonas aeruginosa [32]): 34 mm
zone of inhibition at 80 µM (Staphylococcus aureus [20]): 36 mm
MIC (Escherichia coli [21]): 1.25 µM (≈ 0.414 µg/mL)
zone of inhibition at 40 µM (Staphylococcus aureus [23]): 32 mm
MIC (Staphylococcus aureus [24]): 1.25 µM (≈ 0.414 µg/mL)
zone of inhibition at 20 µM (Staphylococcus aureus [25]; ATCC 11632, 24 h, read-out: DIZ): 29 mm
zone of inhibition at 80 µM (Salmonella typhi [26]): 52 mm
zone of inhibition at 80 µM (Pseudomonas aeruginosa [28]; ATCC 15499, 24 h, read-out: DIZ): 38 mm
zone of inhibition at 80 µM (Bacillus cereus [29]): 37 mm
